# High-throughput results as filed in PubChem.
# Rev-erbA mod: modulators of Rev-erb alpha DNA binding, primary screen, biochemical, FITC-DNA, fluorescence polarization, uHTS | Nuclear receptor subfamily 1 group D member 1 (Homo sapiens), P20393 | Rev-erbα–FITC-DNA binding, 90 min | activity, % at 10 µM | 370,000 tested, 0.79% active | AID 1259318, 2017;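 active means activity above about 14%, limit read from the data; passing the limit was not always enough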
# Target sequence (P20393 whole entry, looked up): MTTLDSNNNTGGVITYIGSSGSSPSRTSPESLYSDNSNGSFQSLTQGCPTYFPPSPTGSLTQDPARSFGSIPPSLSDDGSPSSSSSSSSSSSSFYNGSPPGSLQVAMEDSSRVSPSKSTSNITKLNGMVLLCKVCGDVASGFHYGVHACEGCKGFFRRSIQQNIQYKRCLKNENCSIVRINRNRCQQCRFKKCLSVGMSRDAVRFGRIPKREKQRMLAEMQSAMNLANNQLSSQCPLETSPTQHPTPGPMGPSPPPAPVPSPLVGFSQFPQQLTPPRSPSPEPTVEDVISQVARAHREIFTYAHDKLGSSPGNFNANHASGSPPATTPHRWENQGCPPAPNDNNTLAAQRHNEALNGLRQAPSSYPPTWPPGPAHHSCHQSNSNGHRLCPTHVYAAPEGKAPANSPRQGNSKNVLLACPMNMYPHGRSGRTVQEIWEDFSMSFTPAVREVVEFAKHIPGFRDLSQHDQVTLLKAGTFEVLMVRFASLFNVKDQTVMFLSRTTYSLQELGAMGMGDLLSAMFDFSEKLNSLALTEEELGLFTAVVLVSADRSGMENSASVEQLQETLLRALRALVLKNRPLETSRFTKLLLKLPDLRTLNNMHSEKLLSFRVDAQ
# NR2E3 ag-1: inhibitors of NR2E3-RetCOR corepressor binding, primary screen, NR2E3 agonist project, biochemical, TR-FRET, GST-NR2E3, biotin-RetCOR; Photoreceptor-specific nuclear receptor (Homo sapiens), Q9Y5X4; 1536-well; inhibition of corepressor binding, % at 4.78 µM; 320,000 tested, 0.12% active;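 active means percent inhibition above the cutoff of mean plus 3 SD of all tested compounds, set per screening campaign, cut at about 20% in these data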
#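 Test system: GST-NR2E3 and biotin-RetCOR proteins | Quantity: 1.35 nM GST-tagged NR2E3 final | Medium: Tris pH 7.5 | Also added: 7 nM biotin-RetCOR | Dosing: Compound at 4.8 µM, single dose | Timing: 5 h at 4 °C | Detection: Time-resolved FRET | Read-out basis: Percent inhibition | Benchmarks: Biotin wells as high control, 0.6% DMSO wells as low control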
# NR2E3 ag-2: NR2E3 agonists in two-hybrid cells, primary screen, cell-based, luminescence, CHO-S, Gal4-NCOR/VP16-NR2E3 | luciferase | inhibition of corepressor binding, % at 3.98 µM | 360,000 tested, 0.35% active | AID 602229, 2012;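 active means inhibition above the mean of all tested compounds plus 3 SD, cut at about 70% in these data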;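 further: higher means lower luciferase signal from less NR2E3 corepressor binding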
# rCAG binder: binders of r(CAG) RNA repeats, primary screen, biochemical, fluorescence; r(CAG) RNA repeat, TO-PRO-1 dye displacement fluorescence; inhibition, % at 3 µM; 370,000 tested, 1.3% active;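 active means inhibition above the plate cutoff, the mean of all test compounds on that plate plus 3 SD, cut at about 35% in these data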;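 further: higher means more dye released from RNA so lower well fluorescence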
# PG9 binder: binders of HIV-1 gp120 antibody PG9, primary screen, biochemical, TR-FRET | HIV-1 gp120 / PG9 antibody interaction | TR-FRET gp120-PG9 antibody binding | inhibition, % at 6.7 µM | 360,000 tested, 0.43% active | AID 624416, 2012; in the data active means inhibition above about 8.5%
# Rev-erbA confirm: modulators of Rev-erb alpha DNA binding, confirmation, biochemical, FITC-DNA, fluorescence polarization, single point | shares compounds with Rev-erbA mod | 3,000 tested, 61% active | 90 min | activation, % at 25 µM | AID 1259319, 2017;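 active means activation at or above a set limit, or at least 3 SD above the negative control mean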
# RORg DNA counter: modulation of RORgamma DNA binding, dose response, counter-screen for Rev-erb alpha modulator project, biochemical, fluorescence polarization, FITC-DNA; shares compounds with Rev-erbA mod; purified RORgamma protein-FITC-DNA binding; 910 tested, 8% active; AID 1259320, 2017; IC50, µM;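 active means Compounds whose fitted half-maximal concentration for disrupting protein-DNA binding is below 10 micromolar; the record names Rev-erb in its text, so the target is in doubt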
# Numbers stand for hits; – = inactive; · = not tested or not shown. Shown are actives, neighbours in structure and some others; about 2.6% of the full set was active somewhere.
SMILES,Rev-erbA mod,NR2E3 ag-1,NR2E3 ag-2,rCAG binder,PG9 binder,Rev-erbA confirm,others
COc1ccc(C(=O)CSc2nc(C)cc(C)n2)cc1C,–,–,–,–,–,·,
O=C(CSc1nc2ccccc2c(=O)n1-c1ccc(F)c(Cl)c1)Nc1ccc2c(c1)CCC2,–,·,–,–,–,·,
N#Cc1c(N(CC(=O)O)CC(=O)O)sc(C(=O)O)c1CC(=O)O,–,·,·,·,·,·,
COc1cc(-c2noc(-c3cccc(Cl)c3)n2)cc(OC)c1OC,73.6,–,–,–,–,122.7,
CC(=O)Nc1ccc2c(COC(=O)CC3Sc4ccccc4NC3=O)cc(=O)oc2c1 (stereo not given),52.7,–,–,–,–,26.2,
COC(=O)[C@]12C[C@H](CC(=O)N3CCSCC3)C(=O)N(Cc3ccccc3)C1=C[C@H](C1CCCC1)O[C@@H]2C,–,·,·,–,–,·,
CN(C)C(=O)COC(=O)c1ccccc1Sc1ccccc1C#N,–,–,–,–,–,·,
CCc1ccc2nc(/N=C(\N)NC(=O)c3ccccc3)nc(C)c2c1,23,–,–,–,–,–,
NC(=O)c1c(NC(=O)c2ccccc2)sc2c1CCc1ccccc1-2,47,–,–,–,–,18,
O=C(CSc1ncnc2ccccc12)Nc1ccc2c(c1)OCO2,–,–,–,–,–,·,
CC(=O)O[C@H]1CC2CCC3C(CC[C@@]4(C)C3C[C@H]([N+]3(C)CCCCC3)[C@@H]4OC(C)=O)[C@@]2(C)C[C@@H]1N1CCCCC1 (stereo not given in full),–,·,·,·,·,·,
COc1ccc(C(=O)NC(=S)Nc2ccc3c(c2)Cc2ccccc2-3)cc1,24,–,–,–,–,–,
COC(=O)c1cc2ccccn2c2c(C(=O)OC)c(C(=O)OC)cc1-2,–,–,–,–,–,·,
O=C(CSc1nnnn1-c1ccc2c(c1)OCCO2)c1cccc2c1OCCO2,107,–,–,–,–,81,RORg DNA counter=–
COc1ccc(C2NC(=O)NC(C)=C2C(=O)OC2CCCC(C)C2)cc1 (stereo not given),18.4,–,–,–,–,–,
CCOc1ccc(-c2nc(CS(=O)(=O)CC(=O)NCc3ccc(F)cc3)c(C)o2)cc1,–,–,–,–,–,·,
OC(c1cc(F)cc(Cl)c1)c1ncc(-c2ccc3ccccc3c2)[nH]1 (stereo not given),14,·,–,–,–,–,
CC(=O)[C@H]1CCC2C3CCC4=CC(=O)CC[C@]4(C)C3CC[C@@]21C (stereo not given in full),–,·,·,·,·,·,
CCc1cc2c(C)ccc(C)c2nc1SCC(=O)Nc1c[nH]c(=O)[nH]c1=O,53,–,–,–,–,44,RORg DNA counter=–
CCOc1ccc2nc(SCC(=O)N3c4ccccc4Sc4ccccc43)c(C#N)cc2c1,142,–,–,–,–,61,RORg DNA counter=–
COc1ccc(C2Nc3ccccc3C(=O)N2c2ccc(F)cc2)cc1CSc1ccccn1 (stereo not given),30.4,–,–,–,–,–,
COc1ccc(NC(=O)NNC(=O)COc2ccc3cc(Br)ccc3c2)cc1,16,·,–,–,–,–,
O=C(Nc1nnc(-c2ccccc2)s1)c1ccc(F)cc1,–,–,–,–,–,·,
COc1ccc(CCn2c(-c3ccc(F)cc3)nc3c(c(=O)c4ccccc4n3C)c2=O)cc1OC,41.0,–,–,–,–,–,
N#Cc1c(-c2ccccc2Cl)cc(-c2ccccc2)nc1Br,32,–,–,–,–,22,
SMILES,Rev-erbA mod,NR2E3 ag-1,NR2E3 ag-2,rCAG binder,PG9 binder,Rev-erbA confirm,others
COc1cc(C2C(C(=O)c3ccco3)=C(O)C(=O)N2Cc2ccccc2)ccc1O (stereo not given),–,–,–,–,–,·,
O=C1O[C@H](C(O)CO)C(O)=C1O (stereo not given in full),–,·,·,·,·,·,
CC(C)NC(=O)CSc1nc(-c2cccs2)cc(-c2ccccc2)c1C#N,60,–,–,–,–,47,RORg DNA counter=–
Cc1cccc(C(=O)NCC(=O)OCC(=O)NCCNC(=O)COC(=O)CNC(=O)c2cccc(C)c2)c1,–,–,–,–,–,·,
COc1ccc(-c2cc(-c3ccc(C)cc3)nc(SCc3nnc(-c4ccccc4)o3)c2C#N)cc1OC,80,–,–,–,–,37,RORg DNA counter=–
CCNC(=O)C[C@H]1CC[C@H]2[C@@H](COc3ccc(NC(=O)Nc4ccccc4)cc3C(=O)N2C)O1,33.9,·,·,–,·,13.1,
COc1cc(-c2nc(-c3cccc(C)c3)no2)cc(OC)c1OC,–,–,–,–,–,·,
COc1cccc(C(=O)N(Cc2ccco2)c2c(N)n(Cc3ccccc3)c(=O)[nH]c2=O)c1,–,–,–,–,–,·,
COc1cccc(N(C(=O)c2sc(C)nc2C)C(C(=O)NCC2CCCO2)c2ccccc2)c1 (stereo not given),–,–,–,–,–,·,
O=C1CC(c2cccc(Cl)c2)Cc2nc(N3CCN(c4ccccc4)CC3)ncc21 (stereo not given),36.7,–,–,–,–,19.3,
Cc1cc2c(cc(C(=O)OC(C)C(=O)NCc3ccc(F)cc3)n2C)o1 (stereo not given),–,·,–,–,–,·,
O=C(CSc1nc(C2CC2)nc2ccccc12)Nc1ccccc1,–,–,–,–,–,·,
CCC(=O)N1CCN(c2nnc(-c3ccccc3)c3ccccc23)CC1,–,–,–,–,–,·,
CC(=O)c1sc2c(c1OC(=O)c1ccc(Cl)cc1)c(=O)n(-c1ccccc1)c(=S)n2-c1ccccc1,45,·,–,–,–,–,
CCN(CC)c1ccc(/C=C2\SC(N)=NC2=O)cc1,–,·,–,–,–,·,
Cc1cc(Br)cn2c(Cc3ccccc3C(F)(F)F)c(-c3ccccc3)nc12,22,·,–,–,–,11,
COc1cc2c(-c3ccc(O)cc3)nc3c(c(C)nn3-c3ccccc3)c2cc1OC,–,–,–,–,–,·,
CC1CC(=O)N(c2ccc(NCCc3ccc(O)cc3)c([N+](=O)[O-])c2)C1=O (stereo not given),19,–,–,–,–,–,
CN(CC(=O)Nc1ccc(F)c(F)c1F)C(=O)Cc1ccc(S(=O)(=O)N2CCOCC2)s1,–,·,–,–,–,·,
O=c1cc(-c2ccccc2)ss1,–,·,–,–,–,·,
COC(=O)C1CCN(C(=O)c2cc3c(=O)n4cccc(C)c4nc3n2Cc2ccccc2)CC1,39.5,–,–,–,–,23.4,
CCn1c(C(=O)N2CCC(C(=O)NCc3ccc(OC)cc3)CC2)cc2sccc21,–,–,–,–,–,·,
CCOc1ncccc1C(=O)OCc1cc(=O)oc2c(C)c(C)ccc12,34,·,–,–,–,–,
